Assay outcomes: PubChem BioAssay, several laboratories
An excerpt weighted towards active compounds, which were near 2.7% of everything screened.
Yeast life ext: yeast lifespan extension | S. cerevisiae growth with nicotinamide, OD615; deaD strain in restrictive glucose medium | inhibition of the nicotinamide effect, % at 10 µM | 130,000 compounds, 0.68% hits | AID 775;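 active means inhibition above a set limit, placed 3 SD over the median of all compounds, cut at about 26% in these data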;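 further: 0% = nicotinamide-treated wells and 100% = cells grown without nicotinamide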
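System: DeaD-strain S. cerevisiae / Buffer or medium: CSMM-D, restrictive glucose (dextrose) synthetic minimal medium / Probe or stimulus: nicotinamide, 1.5 mM, co-present with compound / Compound: one concentration, 10 µM, DMSO 0.25% / Incubation: 48 h compound exposure at 30 °C, humidified / Technique: optical density (absorbance) at 615 nm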
sdo1 growth: compounds rescuing growth of sdo1-depleted yeast, bone marrow failure model | z-score at 10 µM | S. cerevisiae sdo1-depleted JHY4D growth rescue, OD600 30 h; stronger effect = higher value; pdr5 snq2 efflux-pump mutant strain | 140,000 compounds, 0.21% hits | AID 817;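 active means z-score above 3 at both the 24 hr and the 30 hr optical density reads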;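 further: z-score against mean and SD of all compound wells on the same plate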
RAM inhibit: yeast RAM network inhibition | inhibition, % at 50 µM | S. cerevisiae dse1pr::URA3 reporter, 5-FOA growth OD615, 2 d; analog-sensitive cbk1-as2 kinase mutant strain | 190,000 compounds, 1.8% hits;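 active means inhibition above a set limit, 3 SD over mean compound inhibition, cut at about 8.4% in these data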;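 further: 0% = DMSO-only wells with no growth and 100% = 10 µM 1-NA-PP1 full growth; inhibition rescues growth on 5-FOA so higher OD means more RAM inhibition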
BB579 growth dn: chemicals that inhibit yeast BB579 growth in restrictive medium (lifespan-shortening candidates). S. cerevisiae BB579 growth, OD615, 48 h. inhibition, % at 10 µM. 140,000 compounds, 0.51% hits;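 active means inhibition above a set limit, 3 SD over the mean compound inhibition, cut at about 44% in these data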
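System: DeaD yeast strain BB579; buffer or medium: CSMM-D dextrose restrictive medium; technique: OD at 615 nm; schedule: 4 h cell preincubation, 48 h compound exposure, 30 °C humidified; doses: single 10 µM dose; controls: amphotericin B 10 µg/mL, positive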
Active calls of the source: *; x = no result shown; [ ] = remark or other dose.

SMILES	Yeast life ext	sdo1 growth	RAM inhibit	BB579 growth dn
Cc1ccc(NC(=O)CC(=O)NCCN2CCOCC2)cc1	-11	-0.56	4	-7
CC(=O)NC(CCS(C)(=O)=O)C(=O)Nc1ccc2c(c1)OCO2 (stereo not drawn)	9	0.48	2	44*
COc1cc(NC(=O)c2cccc(Cl)c2)ccc1NC(=O)c1cccs1	x	x	9.3*	x
Clc1cc2nc3ccccn3c2cc1Cl	-32	-0.56	2	43*
N/C(=N\S(=O)(=O)c1ccccc1)c1ccc([N+](=O)[O-])cc1	-1	2.5	1	-48
O=C(NNC1=NCCC1)c1cccc(Br)c1	-3	0.84	0	-21
Cc1ccc(-c2[nH]nc(N)c2N=Nc2ccccc2C)cc1	-38	-1.9	2	52*
COc1ccc(-c2cc(-c3ccccc3O)[nH]n2)cc1	-13	-1.9	-1	76*
COc1cccc(NC(=O)CSc2ncnc3c2cnn3Cc2ccccc2)c1	0	-0.3	8.4*	-70
O=C(Oc1coc(CSc2ncccn2)cc1=O)c1ccc(Br)o1	38*	-0.22	1	-6
CC(NC(=O)CCCN1C(=O)c2ccccc2C1=O)c1ccc2c(c1)CCCC2 (stereo not drawn)	5	-0.23	2	-21
COCCCNC(=S)NNC(=S)Nc1ccc(F)cc1F	-2	0.15	0	-6
Cc1ccc(NC(=S)NC(=O)c2ccc(-c3ccc(Cl)cc3)o2)c(O)c1	4	-1.5	10*	-35
CCOC(=O)C(=Cc1cc(=O)c(OC)co1)C(=O)OCC	35*	-1.1	0	-16
CCNC(=O)NCCNC(=O)c1cc(OCC(F)(F)F)ccc1OCC(F)(F)F	x	x	1	x
CC1(C)NC(=O)N(CN2C(=O)NC(C)(C)C2=O)C1=O	-5	-0.78	2	-11
CCc1ccc(OCCNC(=O)c2ccccc2SCc2ccccc2)cc1	-2	-0.71	8.8*	-30
CSCCC(NC(C)=O)C(=O)Oc1ccc2c3c(c(=O)oc2c1)CCCC3 (stereo not drawn)	-10	0.76	0	-24
CCN(CC)C(=O)c1c([N+](=O)[O-])c(C(C)(C)C)nn1C	7	1.4	0	-12
O=C(O)c1cccc(S(=O)(=O)Nc2ccc(S(=O)(=O)N3CCOCC3)cc2)c1	x	x	1	x
Cc1cc(C)c(OCCCCCNCCO)c(C)c1	-6	-0.07	2	-37
CC(C)NC(=O)COC(=O)c1cc(=O)[nH]c2ccccc12	-1	0.78	1	-46
O=[N+]([O-])c1ccc(NC2CCCC2)cc1	-7	0.11	0	-25
Nc1nonc1C(=O)NCCNc1ncccc1[N+](=O)[O-]	x	x	1	x
Cc1ccc(/C(O)=C2\C(=O)C(=O)N(c3cc(C)on3)C2c2cccc(Br)c2)cc1 (stereo not drawn)	27*	2.1	5	7
SMILES	Yeast life ext	sdo1 growth	RAM inhibit	BB579 growth dn
O=S(=O)(NCCOc1ccccc1)c1ccc2ccccc2c1	-6	-0.08	2	-22
COc1cc(C(=O)OCC(=O)Nc2cc(-c3cc(C)c(C)cc3C)nn2-c2ccccc2)cc(OC)c1OC	7	0.45	2	-40
CCN(CC)S(=O)(=O)c1cc(NS(=O)(=O)c2cc(Cl)ccc2Cl)ccc1C	20	-1.1	11*	-38
Cc1cc(N2CCN(c3cccc(C)c3C)CC2)nc(-c2ccccc2)n1	x	-2.5	-3	67*
COc1ccc(S(=O)(=O)n2oc(=O)cc2-c2ccccc2)cc1OC	18	-0.65	-1	57*
Cc1cc(Nc2ccc(Cl)cc2)nc(NCc2ccccc2)n1	-10	-1.9	8.4*	-28
Cc1cc(O)c(NC(=S)NC(=O)c2ccc(-c3ccc(Cl)cc3)o2)cc1C	-20	-2.2	4	-76
CCc1ccc(NC(=O)CO/N=C(\C)c2cc3ccccc3o2)cc1	-4	-0.91	8.4*	-13
CCSc1nc(O)c(C2OC(=O)c3c2ccc(OC)c3OC)c(=O)n1-c1ccccc1 (stereo not drawn)	-4	0.1	0	-88
COc1ccc(-c2nnn(CC(=O)N(Cc3ccccc3Cl)C(C(=O)NCC3CCCO3)c3ccco3)n2)cc1 (stereo not drawn)	-6	-0.25	4	-10
CCN(CC)S(=O)(=O)c1cc(NC(=O)CCNC(=O)c2ccccc2Cl)ccc1C	3	0.2	2	-14
O=C(Cc1ccc(Cl)cc1Cl)Nc1cccc(S(=O)(=O)Nc2ccccc2F)c1	15	-1.6	8.8*	2
O=C(Nc1nnc(-c2ccc(F)cc2)o1)c1cc(Cl)sc1Cl	-4	-2.3	-1	66*
O=C(NCCCN1CCCC1)c1cc(Sc2ccc(F)cc2)nc2ccccc12	x	x	1	x
